Yeast lifespan up – compounds extending yeast replicative lifespan, primary screen, S. cerevisiae, OD615. S. cerevisiae growth with nicotinamide; deaD strain in restrictive glucose medium. inhibition of the nicotinamide effect, % at 10 µM. 130,000 tested, 0.68% active;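 active = inhibition above a set limit, placed 3 SD over the median of all compounds, cut at about 26% in these data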;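 note: 0% = nicotinamide-treated wells and 100% = cells grown without nicotinamide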
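System: Modified budding yeast, DeaD strain | Buffer or medium: Restrictive glucose medium | Also added: 1.5 mM nicotinamide | Doses: 10 µM single point, 0.25% DMSO | Schedule: 48 h compound exposure at 30 °C, humidified | Detection: Absorbance at 615 nm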
TNAP inh noacc – human TNAP enzyme inhibitors, primary screen, biochemical, luminescent, no phosphate acceptor, uHTS. purified TNAP, CDP-star luminescence, 30 min. inhibition, % at 20 µM. 200,000 tested, 0.26% active;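 active = tissue-nonspecific alkaline phosphatase inhibition above about 50% at 20 µM in the single-dose screen, limit read from the data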;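 note: 0% = DMSO negative control and 100% = EDTA positive control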
Target sequence (P05186 whole entry, looked up): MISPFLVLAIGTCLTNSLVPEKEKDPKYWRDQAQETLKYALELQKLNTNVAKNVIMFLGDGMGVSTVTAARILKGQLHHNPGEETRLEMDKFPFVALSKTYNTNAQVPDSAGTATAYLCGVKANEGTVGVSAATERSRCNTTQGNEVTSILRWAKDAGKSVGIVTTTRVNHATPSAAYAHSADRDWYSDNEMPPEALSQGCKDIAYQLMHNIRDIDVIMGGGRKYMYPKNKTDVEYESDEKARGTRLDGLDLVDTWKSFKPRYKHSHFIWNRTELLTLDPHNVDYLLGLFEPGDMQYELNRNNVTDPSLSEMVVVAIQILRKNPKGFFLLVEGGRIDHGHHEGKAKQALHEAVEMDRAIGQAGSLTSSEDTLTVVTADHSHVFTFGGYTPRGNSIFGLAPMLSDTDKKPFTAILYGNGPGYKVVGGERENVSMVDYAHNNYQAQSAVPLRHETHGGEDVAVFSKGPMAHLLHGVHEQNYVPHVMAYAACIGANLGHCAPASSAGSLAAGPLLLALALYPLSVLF
RAM network inh – inhibitors of the yeast RAM network, primary screen, dse1pr::URA3 reporter, 5-FOA selection; S. cerevisiae dse1pr::URA3 reporter, 5-FOA growth OD615, 2 d; analog-sensitive cbk1-as2 kinase mutant strain; inhibition, % at 50 µM; AID 868, 2007; 190,000 tested, 1.8% active;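 active = inhibition above a set limit, 3 SD over mean compound inhibition, cut at about 8.4% in these data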;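 note: 0% = DMSO-only wells with no growth and 100% = 10 µM 1-NA-PP1 full growth; inhibition rescues growth on 5-FOA so higher OD means more RAM inhibition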
TNAP inh hi DEA – human TNAP enzyme inhibitors, primary screen, biochemical, luminescent, high phosphate acceptor level, uHTS; Alkaline phosphatase, tissue-nonspecific isozyme (Homo sapiens), P05186; purified TNAP, CDP-star luminescence, 1 M DEA; inhibition, % at 20 µM; 200,000 tested, 0.03% active; AID 1135, 2008;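 active = over 50% inhibition of tissue-nonspecific alkaline phosphatase at 20 µM in the single-dose screen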;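 note: plate controls were DMSO wells for no effect and EDTA-quenched wells as full inhibition for full effect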
TNAP act hi DEA – TNAP activators at high phosphate acceptor level, primary screen, biochemical, luminescence, uHTS | purified TNAP, CDP-star luminescence, 1 M DEA, 30 min; stronger effect = higher value; 0 = EDTA background, 1 = DMSO-only activity | Alkaline phosphatase, tissue-nonspecific isozyme (Homo sapiens), P05186 | 200,000 tested, under 10 active | activation factor at 20 µM | AID 1136, 2008;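 active = activation factor at least 2 at 20 µM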
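Assay system: human TNAP; Input: enzyme diluted 1/800 final; Reagent: CDP-star luminogenic substrate at 100 µM final; Timing: 30 min, room temperature; Signal: luminescence; Evaluation: TNAP activation factor scaled between EDTA and DMSO control wells.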
Yeast growth inh – growth inhibitors of yeast BB579 in restrictive medium, primary screen, yeast lifespan-shortening project, S. cerevisiae; inhibition, % at 10 µM; OD615, 48 h; 140,000 tested, 0.51% active;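 active = inhibition above a set limit, 3 SD over the mean compound inhibition, cut at about 44% in these data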
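Test system: S. cerevisiae DeaD strain BB579 yeast; Medium: restrictive CSMM-D medium; Compound: one dose, 10 µM compound with 0.25% DMSO; Incubation: 4 h cell preincubation, 48 h compound exposure, 30 °C humidified; Signal: OD at 615 nm; Benchmarks: amphotericin B at 10 µg/mL as positive control.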
* marks the source's active call; other numbers are inactive results; · = no result given. Rows were chosen to be rich in hits. Some 2.8% of all compounds tested hit in one or more screens of this group.

SMILES	Yeast lifespan up	TNAP inh noacc	RAM network inh	TNAP inh hi DEA	TNAP act hi DEA	Yeast growth inh
CCCCOc1ccccc1Cn1c(=O)oc2ccccc21	-1	-11	11*	-4	1	-18
COc1ccccc1NC(=O)C/C(C)=N/NC(=O)COc1c(Br)cc(Br)cc1OC	·	-10	-1	-5	1	·
CC[C@@H](C(=O)n1nc(C)cc1C)[C@H](NS(=O)(=O)c1ccc(C)cc1)c1ccccc1	12	-10	10.0*	-10	1.1	-15
O=C(CSc1ncn[nH]1)N1N=C2/C(=C/c3ccccc3)CCCC2C1c1ccccc1 (stereo unspecified)	-4	-30	2	2	1	-54
COc1ccc(OCCNc2cc(N3CCCCC3)ccc2[N+](=O)[O-])cc1	1	10	11*	6	0.9	-53
COc1ccc(OC)c(NC(=O)c2cc3c(Cl)nc4ccccc4c3s2)c1	5	-5	9.9*	-1	1	-31
CCOC(=O)C1(C)NC(c2cccs2)C2C(=O)N(c3ccc(OC)cc3)C(=O)C21 (stereo unspecified)	·	-10	2	-5	1	·
CCCN(CCC)C(=O)CSc1nc2c(sc(=S)n2-c2ccc(OCC)cc2)c(=O)[nH]1	·	-11	5	-1	1	·
CCn1c(SCC(=O)c2ccc(O)c(O)c2)nnc1-c1ccccc1	-4	50*	2	6	0.9	16
O=C1OC(c2ccccc2)=NC12CC2c1ccc(Cl)cc1 (stereo unspecified)	30*	-12	1	-3	1	1
CS(=O)(=O)NCCNC(=O)c1cc(OCC(F)(F)F)ccc1OCC(F)(F)F	·	-8	0	2	1	·
Cc1ccc(S(=O)(=O)/C(C#N)=C/c2ccccc2OCc2ccccc2)cc1	20	-7	8.6*	2	1	-27
CCOC(=O)/C(=C\c1cccnc1)C(=O)c1cc(C(C)=O)c(Nc2ccccc2)s1	33*	-5	2	-4	1	-52
CCOc1ccc2nc(SCC(=O)N3CCCc4ccccc43)sc2c1	-9	-7	10.0*	2	1	-54
C/C(=N\NC(=O)c1cccc(N/N=C(\C)c2cc(O)ccc2O)c1)c1cc(O)ccc1O	·	76*	2	1	1	·
Cc1cc(C)c2[nH]c(=O)c(C(c3nnnn3C3CCCC3)N3CCOCC3)cc2c1 (stereo unspecified)	·	-12	·	-2	1	·
CC(C)C(=O)NNC(=O)CSc1nnnn1C(C)C	·	-13	-1	-6	1.1	·
Cc1cccc(N2CCN(C(=O)C3(S(=O)(=O)c4ccc(Cl)cc4)CC3)CC2)c1C	·	6	8.6*	-4	1	·
O=C(CCCN1C(=O)/C(=C/c2cccs2)SC1=S)NNC(=O)c1ccncc1	·	-78	2	0	1	·
Cc1ccc(Cn2nc(C)c3cc(C(=O)OCC(N)=O)sc32)cc1	-14	-7	2	-3	1	-54
Cc1ccc2[nH]c(=O)c(CN(CCO)Cc3nnnn3CCc3ccccc3)cc2c1	68*	-10	-1	-5	1	-15
O=C(CCCN1CC=C(n2c(=O)[nH]c3ccccc32)CC1)c1ccc(F)cc1	2	63*	0	7	0.9	9
COc1cccc(-c2n[nH]c3c2CCC3)c1	·	10	0	-4	1	·
Cc1ccc(/C=C/c2nc3ccccc3c(=O)n2CCc2ccccc2)cc1	1	-8	10*	3	1	-37
COc1ccccc1N(CC(O)COc1ccccc1C)S(=O)(=O)c1ccccc1 (stereo unspecified)	11	3	9.7*	2	1	-70
SMILES	Yeast lifespan up	TNAP inh noacc	RAM network inh	TNAP inh hi DEA	TNAP act hi DEA	Yeast growth inh
Cc1ccc(S(=O)(=O)NNC(=O)NC23CC4CC(CC(C4)C2)C3)cc1	4	-17	0	1	1	-34
CCOC(=O)c1c(NC(=O)c2c(Br)cnn2CC)sc(C)c1C	·	-7	9.1*	3	1	1
Cc1ccc2[nH]c(=O)c(CN(Cc3cccs3)Cc3nnnn3Cc3ccccc3)cc2c1	-3	0	1	-5	1	-38
CC(C)COc1ccc(CSCCNC(=S)Nc2ccccc2)cc1	-4	-28	9.0*	-4	1	-5
O=C(NNC(=O)c1sccc1-n1cccc1)c1cccc(Cl)c1	-15	-18	3	-4	1	-48
CCOC(=O)c1cc([N+](=O)[O-])c([N+](=O)[O-])cc1NC(C)=O	-12	-7	0	-1	1	99*
CC1CCc2c(sc3ncnc(SCC(=O)N4CCN(C(=O)c5ccco5)CC4)c23)C1 (stereo unspecified)	·	3	·	-2	1	·
Cc1ccc(S(=O)(=O)CCSc2cccc(C(=O)Nc3ccccc3C(=O)O)c2)cc1	-2	-10	7	-5	1	-13
CCCOP(=O)(OCCC)C(Nc1cccc(C(F)(F)F)c1)c1ccc(C)cc1 (stereo unspecified)	-3	-7	10*	-4	1	-45
CC1(C)CC2CC(C)(CN2C(=S)NC(=O)c2ccccc2Cl)C1 (stereo unspecified)	29*	-14	1	0	1	-37
CCOc1ccc2nc(SCC(=O)c3cccs3)sc2c1	-12	-1	1	-5	1	-1
O=C(COC(=O)CCCOc1ccc(Cl)cc1Cl)Nc1cccc(Cl)c1	-4	-13	11*	-6	1.1	24
CC(Sc1nc(-c2ccccc2)cs1)C(=O)Nc1ccc(Cl)cn1 (stereo unspecified)	-3	-12	9.5*	1	1	3
Oc1ccc(/C=C/c2nc(-c3ccccc3O)n(-c3ccccc3)n2)cc1	-20	-7	3	-5	1.1	98*
CC(Sc1ccc2ccccc2c1)C(=O)NC(N)=O (stereo unspecified)	·	-10	2	-4	1	·
CCc1sc(N(C(=O)Cc2ccccc2)c2ccccc2)nc1-c1ccccc1	-8	-9	11*	-6	1.1	-19
CC(C)CCN1CCN(Cc2ccc(N3CCNC3=O)cc2)CC1CCO (stereo unspecified)	·	-6	2	-6	1.1	·
O=C(NCc1ccccc1)C1=C[C@@H](c2csc3ccccc23)C[C@@H](OCCCCO)O1	·	-4	11*	2	1	·

Compound activity from PubChem BioAssay.
